Measurements reported in publication PMC11375723 (ACS Omega, 2024).

Experiments:
Type in all cases: cell-based, human
[1] = test system: HT-1080 fibrosarcoma cells; test: Resazurin antiproliferative microtiter assay, HT-1080; details: read-out: IC50, μM (± SEM), HT-1080, 48 h drug exposure
Outline: (§1)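 Human cells at 37 °C, 5% CO2, with 10% cosmic calf serum in DMEM/F12 (A549), DMEM (MDA-MB-231, HFF) or EMEM (HT-1080, MRC-5). Plated 5,000 cells/180 µL and left 24 h to adhere. Test compound 0.1–100 µM, quadruplicate, 2–3 repeats, 48 h. Then 0.1% resazurin; fluorescence ex 530/em 590 after 24–48 h.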

[2] = test system: MDA-MB-231 breast carcinoma cells; test: Resazurin antiproliferative microtiter assay, MDA-MB-231; details: read-out: IC50, μM (± SEM), MDA-MB-231, 48 h drug exposure
Outline: as §1

[3] = test system: A549 lung carcinoma cells; test: Resazurin antiproliferative microtiter assay, A549; details: read-out: IC50, μM (± SEM), A549, 48 h drug exposure
Outline: as §1

| Molecule | IC50 [1] [µM] | IC50 [2] [µM] | IC50 [3] [µM] |
| --- | --- | --- | --- |
| Pyrrolidine-2-(4-methoxyphenyl)diazothioformamide – Cu(l)I [Compound 4b] | < 1 |  |  |
| Piperidine-2-(4-methoxyphenyl)diazothioformamide – Cu(l)Br [Compound 5c] | < 1 |  |  |
| N.N.[Cl][Pt][Cl] [Cisplatin] | 17.5 | 48.6 | 19 |
